# Measurements reported in ChEMBL document CHEMBL4390639, “Design, Synthesis, and Biological Evaluation of Novel Allosteric Protein Disulfide Isomerase Inhibitors” (J Med Chem, 2019).
# Active and inactive are the calls of the source. The calls are words filed in the database; no cut-off is given here.
# Legend:
# [1] = target: T1, Protein disulfide-isomerase (Homo sapiens, UniProt P07237); experiment: Inhibition of recombinant human N-terminal His-tagged PDI expressed in Escherichia coli BL21 (DE3) pLysS assessed as reduction in enzyme-mediated bovine insulin aggregation
# [2] = test system: A 172; experiment: Cytotoxicity against human A172 cells assessed as inhibition of cell growth measured after 72 hrs by MTT assay; type: functional, cell-based; settings: Homo sapiens, A 172, 72 h; read-out: IC50
# How it was run: (§1)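 A172 and NU04 cells were seeded at 4000 cells/well and U87MG at 5000 cells/well, incubated overnight at 37 °C, 5% CO2, then exposed to compound or vehicle for 72 h. MTT (3 mg/mL) was added for 4 h, formazan was dissolved in DMSO, and absorbance was read at 570 nm. IC50 came from nonlinear regression; mean ± SD of at least three experiments.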
# [3] = test system: U-87 MG; experiment: Cytotoxicity against human U87MG cells assessed as inhibition of cell growth measured after 72 hrs by MTT assay; type: functional, cell-based, U-87MG ATCC; settings: Homo sapiens, U-87 MG, 72 h; read-out: IC50; how it was run: as §1
# [4] = Cytotoxicity against human NU04 cells assessed as inhibition of cell growth measured after 72 hrs by MTT assay; type: functional, cell-based; settings: Homo sapiens, 72 h; read-out: IC50; how it was run: as §1
# [5] = test system: U-87 MG; experiment: Cytotoxicity against human U87MG cells assessed as inhibition of cell proliferation at <IC50 measured after 72 hrs by MTT assay relative to control; type: functional, U-87MG ATCC
# [6] = test system: U-87 MG; experiment: Cytotoxicity against human U87MG cells assessed as inhibition of cell proliferation at <IC50 treated for 24 hrs and measured after 10 days by colony formation assay relative to control
# [7] = target: T1, Protein disulfide-isomerase; experiment: Inhibition of recombinant human N-terminal His-tagged PDI expressed in Escherichia coli BL21 (DE3) pLysS at 100 uM measured after 1 hr by ANS dye based fluorescence spectra analysis
# How it was run: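 ANS spectral scan: PDI incubated with 100 μM compounds or matching DMSO in TBS for 1 h at 37 °C. ANS then added and incubated 20 min at 25 °C in the dark. Fluorescence spectrum recorded with excitation 370 nm, emission 400–700 nm.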
# Target sequence in this assay (P07237 18-508 limits assumed): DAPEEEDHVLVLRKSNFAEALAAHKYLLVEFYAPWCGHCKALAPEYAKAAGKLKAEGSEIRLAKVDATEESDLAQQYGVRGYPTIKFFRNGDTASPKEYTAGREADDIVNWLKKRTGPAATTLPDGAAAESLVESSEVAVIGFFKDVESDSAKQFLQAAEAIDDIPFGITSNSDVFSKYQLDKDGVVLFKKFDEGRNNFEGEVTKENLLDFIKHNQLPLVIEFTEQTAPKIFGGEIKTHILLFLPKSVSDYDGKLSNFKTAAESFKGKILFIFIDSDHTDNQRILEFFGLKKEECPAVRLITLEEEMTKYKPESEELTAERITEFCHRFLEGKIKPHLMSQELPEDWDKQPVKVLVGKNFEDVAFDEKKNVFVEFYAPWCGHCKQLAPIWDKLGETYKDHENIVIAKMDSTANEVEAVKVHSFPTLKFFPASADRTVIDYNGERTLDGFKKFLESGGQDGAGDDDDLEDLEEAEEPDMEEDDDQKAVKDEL
smiles,measurement,setting,value
N#Cc1cccc(/C=C/C(=O)c2ccc(O)c(C(F)(F)F)c2)c1,IC50,[1],2 µM
COC(=O)c1cccc(/C=C/C(=O)c2ccc(O)cc2)c1,IC50,[2],32.3 µM
same,IC50,[3],28.8 µM
same,IC50,[4],30.6 µM
same,IC50,[1],0.4 µM
same,inhibition (INH),[5],>50%
O=C(/C=C/c1cccc(O)c1)c1ccc(NC(=O)c2cccs2)cc1,IC50,[1],5.74 µM
COc1ccc(/C=C/C(=O)c2ccc(O)cc2)cc1,IC50,[1],1.74 µM
CCCN(CCC)S(=O)(=O)c1ccc(C(=O)/C=C/c2cccc(C(=O)OC)c2)cc1,IC50,[1],> 100 µM
O=C(/C=C/c1cccc(O)c1)c1ccc(OC(=O)c2cccs2)cc1,IC50,[1],1.75 µM
COc1ccc(C(=O)/C=C/c2cccc(C(=O)O)c2)cc1O,IC50,[1],> 100 µM
N#Cc1ccc(/C=C/C(=O)c2ccc(F)cc2O)cc1,IC50,[1],1.8 µM
CCCCN(CCCC)S(=O)(=O)c1ccc(C(=O)/C=C/c2cccc(C#N)c2)cc1,IC50,[2],67.3 µM
same,IC50,[3],17 µM
same,IC50,[4],15.5 µM
same,IC50,[1],1.34 µM
same,inhibition (INH),[5],>50%
O=C(/C=C/c1ccc(O)cc1)c1ccccc1O,inhibition,[1],inactive
CCN(CC)S(=O)(=O)c1ccc(C(=O)/C=C/c2cccc(O)c2)cc1,IC50,[2],31.2 µM
same,inhibition (INH),[6],>50%
same,IC50,[3],40.7 µM
same,IC50,[4],19.2 µM
same,IC50,[1],1.29 µM
N#Cc1cccc(/C=C/C(=O)c2ccc(N3CCCCC3)cc2)c1,IC50,[1],> 500 µM
CC1(C)OB(c2ccc(/C=C/C(=O)c3ccccc3)cc2)OC1(C)C,IC50,[1],2.2 µM
N#Cc1ccc(/C=C/C(=O)c2ccc(F)c(O)c2)cc1,IC50,[1],1.83 µM
O=C(/C=C/c1ccc(-n2cnc3ccccc32)cc1)c1cccc(O)c1,IC50,[2],10.7 µM
same,IC50,[3],10.8 µM
same,IC50,[4],9.9 µM
same,IC50,[1],0.23 µM
same,inhibition (INH),[5],>50%
O=C(O)c1cccc(/C=C/C(=O)c2ccc(O)c(C(F)(F)F)c2)c1,IC50,[1],4.09 µM
O=C(/C=C/c1cccc(O)c1)c1ccc(NS(=O)(=O)c2cccs2)cc1,IC50,[1],11.1 µM
CCCCN(CCCC)S(=O)(=O)c1ccc(C(=O)/C=C/c2cccc(C(=O)OC)c2)cc1,IC50,[1],> 100 µM
N#Cc1ccc(/C=C/C(=O)c2ccc(O)cc2)cc1,IC50,[2],20 µM
same,inhibition (INH),[6],>50%
same,IC50,[3],15.1 µM
same,IC50,[4],12.8 µM
same,IC50,[1],0.74 µM
O=C(O)c1cccc(/C=C/C(=O)c2cccc(O)c2)c1,IC50,[1],10.2 µM
O=C(O)c1cccc(/C=C/C(=O)c2ccc(NS(=O)(=O)c3ccc([N+](=O)[O-])cc3)cc2)c1,IC50,[1],4 µM
N#Cc1cccc(/C=C/C(=O)c2ccc(F)cc2O)c1,IC50,[1],2.37 µM
CCCN(CCC)S(=O)(=O)c1ccc(C(=O)/C=C/c2cccc(C#N)c2)cc1,IC50,[2],35 µM
same,IC50,[3],25.6 µM
same,IC50,[4],26.6 µM
same,IC50,[1],0.82 µM
same,inhibition (INH),[5],>50%
O=C(O)c1cccc(/C=C/C(=O)c2ccc(O)c(F)c2)c1,IC50,[1],9.1 µM
O=C(/C=C/c1ccc(C(F)(F)F)cc1)c1ccc(O)cc1,IC50,[1],2.56 µM
O=C(/C=C/c1cccc(C(F)(F)F)c1)c1cnccn1,IC50,[1],9.57 µM
O=C(/C=C/c1ccccc1C(F)(F)F)c1ccc(O)cc1,IC50,[1],1.67 µM
N#Cc1cccc(/C=C/C(=O)c2ccc(N3CCOCC3)cc2)c1,IC50,[1],> 500 µM
COc1cccc(C(=O)/C=C/c2cccc(C#N)c2)c1,IC50,[1],8.13 µM
N#Cc1cccc(/C=C/C(=O)c2ccc(S(=O)(=O)Nc3ccccc3)cc2)c1,IC50,[2],28.9 µM
same,IC50,[3],48.5 µM
same,IC50,[4],18.7 µM
same,IC50,[1],1.11 µM
same,inhibition (INH),[5],>50%
N#Cc1ccc(/C=C/C(=O)c2ccc(O)c(F)c2)cc1,IC50,[2],28.4 µM
same,IC50,[3],29 µM
same,IC50,[4],15.8 µM
same,IC50,[1],0.21 µM
same,inhibition (INH),[5],>50%
N#Cc1cccc(/C=C/C(=O)c2ccc(Br)cc2)c1,IC50,[1],1.66 µM
N#Cc1ccc(/C=C/C(=O)c2ccc(O)c(C(F)(F)F)c2)cc1,IC50,[2],33.7 µM
same,IC50,[3],26.4 µM
same,IC50,[4],10.4 µM
same,IC50,[1],1.11 µM
same,inhibition (INH),[5],>50%
O=C(/C=C/c1ccc(Br)cc1)c1cccc(O)c1,IC50,[2],67.8 µM
same,inhibition (INH),[6],>50%
same,IC50,[3],76.3 µM
same,IC50,[4],26.2 µM
same,IC50,[1],0.4 µM
COC(=O)c1cccc(/C=C/C(=O)c2ccc(NS(=O)(=O)c3ccc([N+](=O)[O-])cc3)cc2)c1,IC50,[1],> 100 µM
N#Cc1cccc(/C=C/C(=O)c2ccc(N)cc2)c1,IC50,[1],> 500 µM
N#Cc1cccc(/C=C/C(=O)c2ccc(NS(=O)(=O)c3ccc([N+](=O)[O-])cc3)cc2)c1,IC50,[1],8.51 µM
N#Cc1cccc(/C=C/C(=O)c2cccc(O)c2)c1,IC50,[1],1.87 µM
Nc1ccc(C(=O)/C=C/c2cccc(C(=O)O)c2)cc1,IC50,[1],> 100 µM
O=C(O)c1cccc(/C=C/C(=O)c2ccc(N3CCOCC3)cc2)c1,IC50,[1],> 100 µM
O=C(/C=C/c1ccc(B(O)O)cc1)c1ccccc1,IC50,[2],32.1 µM
same,IC50,[3],31.2 µM
same,IC50,[4],22.9 µM
same,IC50,[1],1.25 µM
same,inhibition (INH),[5],>50%
N#Cc1cccc(/C=C/C(=O)c2ccc(B(O)O)cc2)c1,IC50,[2],20.2 µM
same,IC50,[3],24.3 µM
same,IC50,[4],13 µM
same,IC50,[1],0.83 µM
same,inhibition (INH),[5],>50%
COC(=O)c1cccc(/C=C/C(=O)c2ccc(O)c(C(F)(F)F)c2)c1,IC50,[2],35 µM
same,inhibition (INH),[6],>50%
same,IC50,[3],11.6 µM
same,IC50,[4],10.3 µM
same,IC50,[1],0.49 µM
COC(=O)c1cccc(/C=C/C(=O)c2ccc(OC)c(O)c2)c1,IC50,[1],47.8 µM
COC(=O)c1cccc(/C=C/C(=O)c2ccc(CO)c(Br)c2)c1,IC50,[2],20.6 µM
same,inhibition (INH),[6],>50%
same,IC50,[3],13.6 µM
same,IC50,[4],17.2 µM
same,IC50,[1],0.13 µM
O=C(/C=C/c1ccccc1O)c1ccccc1O,inhibition,[1],inactive
COc1cc(C(=O)/C=C/c2cccc(C#N)c2)ccc1O,IC50,[1],2.72 µM
O=C(/C=C/c1cccc(O)c1)c1ccccc1O,inhibition,[1],inactive
N#Cc1cccc(/C=C/C(=O)c2cnccn2)c1,inhibition,[7],inactive
same,IC50,[1],> 500 µM
COc1ccc(C(=O)/C=C/c2cccc(C#N)c2)cc1OC,IC50,[1],> 100 µM
COc1ccc(C(=O)/C=C/c2cccc(C#N)c2)cc1O,IC50,[1],10.9 µM
O=C(/C=C/c1cccc(C(F)(F)F)c1)c1ccc(O)cc1,IC50,[1],1.56 µM
N#Cc1cccc(/C=C/C(=O)c2ccc(Cl)c(F)c2)c1,IC50,[1],> 500 µM
COc1ccc(/C=C/C(=O)c2ccc(NC(=O)c3cccs3)cc2)cc1,IC50,[1],> 500 µM
